A selection: hits, their analogues and other compounds. The true share with any hit is near 2.3%.
TRPC4 PAM: TRPC4 (mouse) allosteric potentiation; Q9QUQ5; HEK293 TRPC4beta/mu-opioid, DAMGO EC20, Fluo-4 Ca2+ flux; hits give high values; B-score at 10 µM; 0.42% of 310,000 active;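 active = B-score of calcium response area above 5 SD of library B-scores, with initial fluorescence ratio within 5 SD of library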;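 also: B-score of integrated fluorescence ratio over time as area under calcium response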
Target sequence (Q9QUQ5 whole entry, looked up): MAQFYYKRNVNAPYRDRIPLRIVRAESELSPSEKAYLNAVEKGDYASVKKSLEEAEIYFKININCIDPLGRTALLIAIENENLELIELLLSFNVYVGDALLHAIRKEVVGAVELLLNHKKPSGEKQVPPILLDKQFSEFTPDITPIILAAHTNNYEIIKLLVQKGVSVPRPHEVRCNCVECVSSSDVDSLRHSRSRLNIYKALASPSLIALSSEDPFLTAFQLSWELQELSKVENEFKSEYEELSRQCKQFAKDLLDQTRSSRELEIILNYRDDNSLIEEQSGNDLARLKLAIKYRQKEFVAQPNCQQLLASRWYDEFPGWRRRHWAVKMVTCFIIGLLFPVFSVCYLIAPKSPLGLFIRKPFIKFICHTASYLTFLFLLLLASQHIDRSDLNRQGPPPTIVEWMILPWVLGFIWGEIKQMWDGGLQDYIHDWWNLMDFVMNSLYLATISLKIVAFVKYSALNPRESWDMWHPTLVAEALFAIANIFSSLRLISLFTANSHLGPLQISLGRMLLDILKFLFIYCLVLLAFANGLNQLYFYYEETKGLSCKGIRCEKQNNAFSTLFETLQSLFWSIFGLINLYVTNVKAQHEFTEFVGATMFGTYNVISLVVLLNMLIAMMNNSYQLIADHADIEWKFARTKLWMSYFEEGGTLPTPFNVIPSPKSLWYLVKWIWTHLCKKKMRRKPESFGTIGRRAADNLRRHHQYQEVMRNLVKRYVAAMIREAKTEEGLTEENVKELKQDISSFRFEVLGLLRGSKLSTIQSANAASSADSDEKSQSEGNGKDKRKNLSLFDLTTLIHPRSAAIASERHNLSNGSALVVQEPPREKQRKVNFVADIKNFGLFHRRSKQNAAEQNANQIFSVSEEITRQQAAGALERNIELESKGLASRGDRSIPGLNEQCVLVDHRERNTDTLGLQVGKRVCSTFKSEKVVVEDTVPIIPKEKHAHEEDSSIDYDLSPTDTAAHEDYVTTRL
TRPC4 act: TRPC4 (mouse) channel activation | Q9QUQ5 | HEK293 TRPC4beta/mu-opioid, Fluo4 calcium fluorescence; hits give high values | B-score at 10 µM | 0.49% of 310,000 active | AID 2237;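 active = B-score above 5 SD of library B-scores, and initial fluorescence ratio not above library mean plus 5 SD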;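 also: positive B-score marks a calcium rise read as TRPC4 activation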
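Technique: kinetic Fluo4 calcium fluorescence; Test system: TRPC4beta and mu-opioid receptor HEK293 stable cells; Measure: B-scored integrated calcium fluorescence ratio; Benchmarks: low control buffer alone, high control maximal DAMGO; Schedule: 45 min room-temperature Fluo4 loading, 110 s read.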
TRPC4 block: blocks the mouse TRPC4 cation channel; HEK293 TRPC4beta/mu-opioid, DAMGO-evoked Fluo4 calcium flux; hits give low values; B-score at 10 µM; 0.39% of 300,000 active;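 active = B-score over 3 SD under the library average, no early fluorescence shift, positive overall ratio signal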
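Material: HEK293 cells with stable TRPC4beta plus mu-opioid receptor expression; probe or stimulus: DAMGO in two steps, submaximal then maximal; technique: Fluo4 calcium fluorescence by kinetic imaging, 5 s 1 Hz baseline; measure: integrated fluorescence ratio relative to baseline, converted to per-well B score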
TRPC6 inh: mouse TRPC6 channel inhibition. Q61143. HEK293-TRPC6, membrane potential dye, ACh-evoked depolarization; hits give low values. B-score at 10 µM. 1.1% of 310,000 active. AID 2553;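 active = B-score under library mean minus 3 SD, initial fluorescence not abnormally high, positive integrated signal ratio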;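 also: B-score derived from integrated fluorescence ratio over the kinetic read; more negative B-score means stronger inhibition of depolarization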
TRPC6 activator: mouse TRPC6 channel activation; B-score at 10 µM; AID 2550; HEK293-TRPC6 membrane potential dye fluorescence; hits give high values; 0.13% of 310,000 active; Q61143;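 active = B-score of the integrated fluorescence ratio above library mean plus 3 SD, and starting fluorescence ratio within library mean plus 5 SD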;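 also: higher score means more depolarization so channel activation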
Yeast superoxide: lowers age-related superoxide in aged yeast cells; S. cerevisiae aged cells, superoxide DHE fluorescence; hits give low values; superoxide response (% of plate mean), % at 10 µM; 0.18% of 330,000 active; AID 2690;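 active = superoxide response under a set limit, about three screen SD below normal, cut at about 65% in these data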;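 also: yeast aged for seven days with compound at 30 °C before DHE staining; 100% = average MFI of all compound-treated wells on the plate with controls excluded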
Active calls of the source: *; i = inactive; x = no result given.

SMILES | TRPC4 PAM | TRPC4 act | TRPC4 block | TRPC6 inh | TRPC6 activator | Yeast superoxide
COc1cc(C(=O)NC(=S)NNC(=O)[C@H]2C[C@@H]2c2ccccc2)cc(OC)c1OC | i | 160* | i | i | i | 89
COc1cc(/C=C/C(=O)OCC(=O)Nc2c(C)n(C)n(-c3ccccc3)c2=O)ccc1OCC#N | i | 125* | i | i | i | 117
Cc1ccc(-c2nc(CSc3nc4ccccc4c(=O)n3C)cs2)cc1 | i | i | i | i | i | 98
CN1CCN(c2ccc(S(=O)(=O)N3CCCCC3)cc2NC(=O)COc2cccc(Cl)c2)CC1 | 13* | i | i | i | i | 125
Cc1csc2c(N3CCN(C(=O)Nc4ccc(OC(F)(F)F)cc4)CC3)ncnc12 | i | 98* | i | i | i | 96
Cc1ccc(-n2nc3c(c2NC(=O)c2cccs2)CS(=O)(=O)C3)cc1 | i | i | i | i | i | 88
CCN(CC)c1ccc(S(=O)(=O)N2CCOCC2)cc1NC(=O)CSc1n[nH]c(N)n1 | i | i | i | i | i | 117
CCOC(=O)C1=C(C)N(c2ccccc2)C(=O)NC1c1cccc([N+](=O)[O-])c1 (centres undefined) | 15* | i | i | i | i | 120
COc1ccc(CCNCC(O)COc2cccc(Br)c2)cc1OC (centres undefined) | i | i | i | i | i | 90
C#CCOCCOCCOCCNc1nc(N2CCN(C(=O)C([C@@H](C)CC)n3cc(C(N)COC(=O)C(F)(F)F)nn3)CC2)nc(N2CCN(C(=O)[C@H](Cc3cc4ccccc4[nH]3)n3cc(C(N)CO)nn3)CC2)n1 (some centres undefined) | i | 57* | -6* | i | i | 98
C=CCn1c(SCC(=O)Nc2nccs2)nnc1-c1ccco1 | i | i | i | i | i | 87
CCCC(=O)c1cc2c(cc1NC(=O)CC)OCCO2 | i | i | i | i | i | 97
O=c1c2ccccc2nc(-c2ccc([N+](=O)[O-])cc2)n1O | i | i | i | i | i | 77
O=C(COc1ccccc1)NCC(c1ccco1)N1CCN(c2ccc(F)cc2)CC1 (centres undefined) | i | i | i | i | i | 97
CCc1cc2c(SCC(=O)N(C)C3CCS(=O)(=O)C3)ncnc2s1 (centres undefined) | 28* | i | i | i | i | 98
CC(=O)c1c(C)n(-c2ccccc2)c2ccc(OCC(O)CN3CCOCC3)cc12 (centres undefined) | i | i | i | i | i | 83
Cc1ccc(OCC(=O)NNC(=S)NC(=O)C2CCCCC2)c(C)c1 | i | 54* | i | i | i | 134
CCOP(=O)(OCC)c1nc(-c2ccccc2Cl)oc1N1CCOCC1 | i | i | i | i | i | 75
COc1ccc(C(=O)NC(=S)Nc2ccc(CN3CCCCC3)cc2)cc1Cl | i | i | i | i | i | 106
CC(=O)OC(C#CCN1CCOCC1)c1ccccc1 (centres undefined) | i | i | i | i | i | 77
Cc1cccc(C(=O)NC(=S)NNC(=O)Cc2ccccc2)c1 | i | 219* | i | i | i | 129
O=c1oc2ccc3ccccc3c2cc1-c1nnc(-c2ccccc2)o1 | i | i | -6* | i | i | 112
CC(C)Cc1nc(N2CCN(C(=O)C(C)C)CC2)c(C#N)c2c1CCC2 | 25* | i | i | i | i | 101
COc1cc(C)c(S(=O)(=O)NOCc2ccc([N+](=O)[O-])cc2)c(C)c1C | i | i | i | i | i | 105
COc1cc(/C=N/NC(=O)c2cn(-c3cccc(C)n3)cn2)ccc1O | i | i | i | i | i | 81
SMILES | TRPC4 PAM | TRPC4 act | TRPC4 block | TRPC6 inh | TRPC6 activator | Yeast superoxide
COc1ccc(C(CCNCc2ccc(N(C)C)cc2)c2ccccc2)cc1 (centres undefined) | i | 104* | i | i | i | 100
CN(C)C(CNC(C(=O)Nc1ccc([N+](=O)[O-])cc1Br)c1ccccc1)c1ccccc1 (centres undefined) | i | 74* | i | i | i | 102
CN(CC(=O)Nc1ccc(N2CCOCC2)cc1)C(=O)C1CCCC1 | i | i | i | i | i | 94
CCn1c(CN2CCN(C(c3ccccc3)c3ccccc3)CC2)nc2c1c(=O)n(C)c(=O)n2C | 17* | i | i | i | i | 98
O=C(Cc1ccccc1)NNC1CC(=O)N(c2ccc(Oc3ccccc3)cc2)C1=O (centres undefined) | i | i | i | i | i | 96
Cn1c(CCN2CCN(c3ccccn3)CC2)nc2cc(NC(=O)COc3ccc(Cl)cc3)ccc21 | i | i | i | i | i | 95
COc1cc2c(cc1NC(=O)C(C)Sc1ccc(NC(C)=O)cc1)oc1ccccc12 (centres undefined) | 11* | i | i | i | i | 96
Cc1cc(-c2ccccc2)nc(N2CCN(c3ccccn3)CC2)n1 | i | i | i | i | i | 102
O=C(OC(C(=O)NCC1CCCO1)c1ccc(F)cc1)c1cccs1 (centres undefined) | i | 47* | i | i | i | 113
CCOC(=O)Cc1csc(NC(=O)Nc2cccc(OC)c2)n1 | i | i | i | i | i | 59*
CCOC(=O)N1CCC(N2Cc3cccc(C(=O)NCc4ccccc4OC)c3C2=O)CC1 | i | i | i | -7.3* | i | 99
Cc1cc(C)cc(NCc2cc3c(cc2[N+](=O)[O-])OCO3)c1 | i | i | i | i | i | 103
N=c1c2c(ncn1Cc1ccco1)Oc1cc(O)ccc1C2c1ccccc1 (centres undefined) | i | 57* | i | i | i | 75
Cc1ccc(C(=O)NC(=S)NNC(=O)COc2ccccc2C)cc1 | i | 54* | i | i | i | 111
Cc1cccc(N=C2NC(=O)/C(=C\c3cccs3)S2)c1 | i | i | i | i | i | 129
O=c1c2cc(NC(=S)NCCN3CCCCCC3)ccc2nc2n1CCCCC2 | i | i | i | i | i | 120
O=C(COc1ccccc1)NNC(=S)NC(=O)c1ccccc1 | i | 46* | i | i | i | 207
Cc1cccc(NC(=S)NCC(c2cccnc2)N(C)C)c1C (centres undefined) | i | 101* | i | i | i | 105
CC1CCN(CCOCCOc2ccccc2-c2ccccc2)CC1 | i | i | -6* | i | i | 123
CCOC(=O)C(CC)n1cnc2c(nnn2-c2ccc(C)cc2)c1=O (centres undefined) | i | i | i | i | i | 100
C=CCc1cc(Cl)ccc1OCCCNCCO | 14* | i | i | i | i | 133
O=C(NC(=S)NNC(=O)c1ccc(Cl)cc1Cl)c1cccnc1 | i | i | i | i | i | 114
Cc1onc(-c2ccccc2)c1C(=O)NNC(=O)c1ccccc1 | x | x | x | x | x | 101
CN1CCN(Cc2cn[nH]c2-c2ccc(F)cc2F)[C@@H](c2ccccc2)C1 | i | i | -5* | i | i | 108
